ChEMBL document CHEMBL1140956, “Syntheses of 4-(indole-3-yl)quinazolines: a new class of epidermal growth factor receptor tyrosine kinase inhibitors” (Eur J Med Chem, 2008)

Assays:
[1] = target: Epidermal growth factor receptor (Homo sapiens, UniProt P00533); assay: Inhibition of human EGFR tyrosine kinase activity
[2] = target: Receptor tyrosine-protein kinase erbB-2 (Homo sapiens) (UniProt P04626); assay: Inhibition of human HER2 tyrosine kinase activity at 100 nM
EKVX = assay: Growth inhibition of human EKVX cells after 72 hrs by SRB assay; format: functional; conditions: 48 h, in the assay text read “48 hrs” for “72 hrs”
Procedure, shortened: (§1)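 NCI 60-cell-line screen. Cells were grown in RPMI 1640 with 5% fetal bovine serum, plated at 5000–40 000 cells/well by doubling time, and held 24 h at 37 °C, 5% CO2. Time-zero plates were TCA-fixed when the DMSO-solubilized drug was added at five concentrations (10-fold or ½-log dilutions). After 48 h, cells were fixed with cold TCA and stained with 0.4% SRB in 1% acetic acid. Bound dye was dissolved in 10 mM trizma base and read at 515 nm. Percentage growth was calculated relative to time-zero and control.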

HOP-92 = assay: Growth inhibition of human HOP92 cells after 72 hrs by SRB assay; format: functional; conditions: HOP-92, 48 h, in the assay text read “48 hrs” for “72 hrs”; procedure, shortened: as §1
NCI-H322M = assay: Growth inhibition of human NCI-H322M cells after 72 hrs by SRB assay; format: functional; conditions: 48 h, in the assay text read “48 hrs” for “72 hrs”; procedure, shortened: as §1
IGROV-1 = assay: Growth inhibition of human IGROV1 cells after 72 hrs by SRB assay; format: functional; conditions: IGROV-1, 48 h, in the assay text read “48 hrs” for “72 hrs”; procedure, shortened: as §1
SK-OV-3 = assay: Growth inhibition of human SKOV3 cells after 72 hrs by SRB assay; format: functional; conditions: SK-OV-3, 48 h, in the assay text read “48 hrs” for “72 hrs”; procedure, shortened: as §1
A498 = assay: Growth inhibition of human A498 cells after 72 hrs by SRB assay; format: functional; conditions: A498, 48 h, in the assay text read “48 hrs” for “72 hrs”; procedure, shortened: as §1
ACHN = assay: Growth inhibition of human ACHN cells after 72 hrs by SRB assay; format: functional; conditions: 48 h, in the assay text read “48 hrs” for “72 hrs”; procedure, shortened: as §1
TK-10 = assay: Growth inhibition of human TK10 cells after 72 hrs by SRB assay; format: functional; conditions: TK-10, 48 h, in the assay text read “48 hrs” for “72 hrs”; procedure, shortened: as §1
HT-29 = assay: Growth inhibition of human HT29 cells after 72 hrs by SRB assay; format: functional; conditions: HT-29, 48 h, in the assay text read “48 hrs” for “72 hrs”; procedure, shortened: as §1
PC-3 = assay: Growth inhibition of human PC3 cells after 72 hrs by SRB assay; format: functional; conditions: PC-3, 48 h, in the assay text read “48 hrs” for “72 hrs”; procedure, shortened: as §1
SNB-75 = assay: Growth inhibition of human SNB75 cells after 72 hrs by SRB assay; format: functional; conditions: SNB-75, 48 h, in the assay text read “48 hrs” for “72 hrs”; procedure, shortened: as §1

Epidermal growth factor receptor, sequence (P00533 whole entry): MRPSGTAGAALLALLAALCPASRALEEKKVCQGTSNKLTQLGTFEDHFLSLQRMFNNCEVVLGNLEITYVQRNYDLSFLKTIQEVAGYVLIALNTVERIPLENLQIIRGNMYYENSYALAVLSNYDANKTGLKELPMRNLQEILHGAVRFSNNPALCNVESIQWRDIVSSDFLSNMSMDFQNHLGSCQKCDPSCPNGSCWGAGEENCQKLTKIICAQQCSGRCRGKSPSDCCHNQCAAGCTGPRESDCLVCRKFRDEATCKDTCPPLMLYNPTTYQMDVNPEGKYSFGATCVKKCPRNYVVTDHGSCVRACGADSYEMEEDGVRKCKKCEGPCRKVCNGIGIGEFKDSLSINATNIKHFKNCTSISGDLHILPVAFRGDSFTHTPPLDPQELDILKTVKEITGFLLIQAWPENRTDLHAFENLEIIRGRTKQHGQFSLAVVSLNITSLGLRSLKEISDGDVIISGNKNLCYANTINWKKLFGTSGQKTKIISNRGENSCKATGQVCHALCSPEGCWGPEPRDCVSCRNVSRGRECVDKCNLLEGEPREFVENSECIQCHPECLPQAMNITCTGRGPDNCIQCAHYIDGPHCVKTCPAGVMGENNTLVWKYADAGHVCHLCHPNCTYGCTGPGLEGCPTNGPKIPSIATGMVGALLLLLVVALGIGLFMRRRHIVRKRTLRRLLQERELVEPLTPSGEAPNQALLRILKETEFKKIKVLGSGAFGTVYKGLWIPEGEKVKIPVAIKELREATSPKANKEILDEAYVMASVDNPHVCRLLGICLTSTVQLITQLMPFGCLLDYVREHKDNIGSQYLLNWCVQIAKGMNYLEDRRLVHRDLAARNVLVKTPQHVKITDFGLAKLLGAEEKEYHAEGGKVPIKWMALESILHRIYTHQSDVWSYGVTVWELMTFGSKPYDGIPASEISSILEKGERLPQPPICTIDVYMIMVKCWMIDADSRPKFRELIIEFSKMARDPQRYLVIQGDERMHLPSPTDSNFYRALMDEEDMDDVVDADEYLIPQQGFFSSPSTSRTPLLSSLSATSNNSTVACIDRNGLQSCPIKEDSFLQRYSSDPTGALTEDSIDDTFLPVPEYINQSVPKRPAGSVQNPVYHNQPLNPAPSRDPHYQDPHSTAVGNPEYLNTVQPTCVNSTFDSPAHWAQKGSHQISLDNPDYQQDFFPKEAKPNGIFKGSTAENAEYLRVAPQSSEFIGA
Receptor tyrosine-protein kinase erbB-2 (Homo sapiens), sequence (P04626 whole entry): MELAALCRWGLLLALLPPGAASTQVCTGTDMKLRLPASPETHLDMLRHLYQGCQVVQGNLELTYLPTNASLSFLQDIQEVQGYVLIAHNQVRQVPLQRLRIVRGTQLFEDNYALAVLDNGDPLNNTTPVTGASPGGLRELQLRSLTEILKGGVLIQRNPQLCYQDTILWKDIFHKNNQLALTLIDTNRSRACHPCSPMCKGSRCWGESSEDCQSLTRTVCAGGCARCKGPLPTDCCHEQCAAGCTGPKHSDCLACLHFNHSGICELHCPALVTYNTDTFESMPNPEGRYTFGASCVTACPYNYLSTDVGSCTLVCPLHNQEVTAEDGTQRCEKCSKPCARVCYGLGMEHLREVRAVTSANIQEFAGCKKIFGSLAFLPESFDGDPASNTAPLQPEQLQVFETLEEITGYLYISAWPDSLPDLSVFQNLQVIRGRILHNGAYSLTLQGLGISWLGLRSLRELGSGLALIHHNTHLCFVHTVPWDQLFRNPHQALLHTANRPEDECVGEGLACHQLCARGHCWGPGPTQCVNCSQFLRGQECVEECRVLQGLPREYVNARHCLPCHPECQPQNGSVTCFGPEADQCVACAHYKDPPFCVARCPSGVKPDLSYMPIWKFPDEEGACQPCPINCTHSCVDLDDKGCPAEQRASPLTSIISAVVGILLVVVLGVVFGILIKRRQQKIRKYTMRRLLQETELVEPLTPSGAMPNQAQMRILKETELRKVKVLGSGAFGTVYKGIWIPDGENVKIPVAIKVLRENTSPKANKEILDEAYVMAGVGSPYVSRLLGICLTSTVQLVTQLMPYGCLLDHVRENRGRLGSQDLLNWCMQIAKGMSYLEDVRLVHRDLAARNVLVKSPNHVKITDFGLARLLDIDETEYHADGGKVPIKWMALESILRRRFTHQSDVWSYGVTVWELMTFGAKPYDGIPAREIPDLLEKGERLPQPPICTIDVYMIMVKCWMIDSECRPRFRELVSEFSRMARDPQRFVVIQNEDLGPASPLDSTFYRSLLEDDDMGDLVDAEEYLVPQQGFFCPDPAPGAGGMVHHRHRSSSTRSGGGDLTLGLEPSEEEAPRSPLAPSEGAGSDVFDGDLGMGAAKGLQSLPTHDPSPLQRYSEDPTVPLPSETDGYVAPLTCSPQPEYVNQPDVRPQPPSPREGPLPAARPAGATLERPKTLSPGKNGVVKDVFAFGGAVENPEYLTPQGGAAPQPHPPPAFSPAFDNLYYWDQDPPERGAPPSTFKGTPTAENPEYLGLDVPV

IC50 [1] | Compound | inhibition [2] | GI50 (EKVX) | GI50 (HOP-92) | GI50 (NCI-H322M) | GI50 (IGROV-1) | GI50 (SK-OV-3) | GI50 (A498) | GI50 (ACHN) | GI50 (TK-10) | GI50 (HT-29) | GI50 (PC-3) | GI50 (SNB-75)
472 nM | COCCOc1cc2ncnc(-c3c[nH]c4cc(F)c(Cl)cc34)c2cc1OCCOC | – | – | – | – | – | – | – | – | – | – | – | –
209 nM | COc1cc2ncnc(-c3c[nH]c4cc(F)c(Cl)cc34)c2cc1OC | 3% | 410 nM | 1750 nM | 255 nM | 424 nM | 711 nM | 492 nM | 222 nM | 325 nM | 848 nM | 766 nM | 204 nM
533 nM | COc1cc2ncnc(-c3c[nH]c4cc(F)c(C)cc34)c2cc1OC | – | – | – | – | – | – | – | – | – | – | – | –

Compound | IC50 [1] | inhibition [2] | GI50 (EKVX) | GI50 (HOP-92) | GI50 (NCI-H322M) | GI50 (IGROV-1) | GI50 (SK-OV-3) | GI50 (A498) | GI50 (ACHN) | GI50 (TK-10) | GI50 (HT-29) | GI50 (PC-3) | GI50 (SNB-75)
COc1cc2ncnc(-c3c[nH]c4ccc(Br)cc34)c2cc1OC | 131 nM | – | – | – | – | – | – | – | – | – | – | – | –
COc1cc2ncnc(-c3c[nH]c4cc(F)c(Cl)cc34)c2cc1OCCCN1CCOCC1 | 333 nM | 19% | 89.7 nM | 504 nM | 38 nM | 108 nM | 592 nM | 2900 nM | 215 nM | 97.6 nM | 3700 nM | 490 nM | 49.3 nM
